Results taken from ChEMBL document CHEMBL1123497, “Structure-activity studies of 4,6-disubstituted 2-(morpholinocarbonyl)furo[3,2-b]indole derivatives with analgesic and antiinflammatory activities” (1986).

What was measured:
Assay type in all cases: functional
[1] = tested on: Rattus norvegicus; assay: Antiinflammatory activity by Carrageenan edema assay in rats; parameters: concentration or dose not given beside the values; unit not given here
In short: (§1)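 Groups of six male Wistar rats (130–170 g) were dosed orally 60 min before a subplantar injection of 0.5% λ-carrageenin suspension (0.1 mL/rat) into the left hind paw. Foot volume was measured every 60 min for 360 min, and % swelling was compared with controls. ED50 and 95% confidence limits came from Litchfield–Wilcoxon. Screening used % edema inhibition at 100 mg/kg po.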

[2] = species on record: Mus musculus; assay: Analgesic activity by acetic acid writhing assay in mice; parameters: concentration or dose not given beside the values
In short: (§2)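 Mice received drug orally 30 min before an ip injection of 0.7% acetic acid (10 mL/kg). Writhes were counted 10–20 min after injection, and % inhibition was taken against a control group. ED50 and 95% confidence limits came from the Litchfield–Wilcoxon method.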

[3] = species on record: Mus musculus; assay: Inhibition of acetic acid induced writhing in mice.; in short: as §2
[4] = tested on: Rattus norvegicus; assay: Compound was evaluated for antiinflammatory activity by Carrageenan edema assay in rats; in short: as §1
[5] = species on record: Rattus norvegicus; assay: Compound was evaluated for analgesic activity in Randall-Selitto test in normal foot rats
[6] = tested on: Rattus norvegicus; assay: Compound was evaluated for antiinflammatory activity in rats by carrageenan edema test; in short: as §1
[7] = species on record: Rattus norvegicus; assay: Compound was evaluated for analgesic activity in Adjuvant-induced arthritic pain test in rats
In short: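 Groups of six male SD rats (160–200 g) received 0.5% Mycobacterium butyricum suspension (0.1 mL/rat) intradermally into the distal tail. After 15–18 days, rats that vocalized on gentle flexion were dosed orally, and the pain response was checked every 60 min for 300 min. Absence of response counted as positive. ED50 and 95% confidence limits came from Litchfield–Wilcoxon.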

[8] = species on record: Mus musculus; assay: Compound was evaluated for analgesic activity in Pressure test in mice
In short: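 Groups of 10 male ddY mice (19–24 g) were dosed orally, and pain threshold to pressure was measured every 30 min for 120 min. A postdrug threshold raised more than 50% over the predrug value counted as positive. ED50 and 95% confidence limits came from Litchfield–Wilcoxon.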

[9] = species on record: Rattus norvegicus; assay: Compound was evaluated for analgesic activity in Randall-Selitto test in inflamed foot rats
In short: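 Groups of six male Wistar rats (90–110 g) received 20% yeast suspension (0.1 mL/rat) subplantar into the right hind paw, then oral drug 120 min later. Pain threshold was read every 60 min for 240 min. A rise of more than 50% over the control group counted as positive. ED50 and 95% confidence limits came from Litchfield–Wilcoxon.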

[10] = species on record: Rattus norvegicus; assay: Compound was evaluated for antipyretic activity in rats by yeast induced fever test
In short: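 Groups of six male Wistar rats (190–210 g) received 7.5% yeast suspension sc (10 mL/kg). Rats whose temperature rose by more than 1 °C were dosed orally 180 min later. Body temperature was recorded automatically every 60 min for 360 min, and % inhibition was compared with controls. ED50 and 95% confidence limits came from Litchfield–Wilcoxon.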

[11] = species on record: Mus musculus; assay: Compound was evaluated for analgesic activity in Acetic acid writhing assay in mice; in short: as §2

Row | Structure (SMILES) | Inhibition [1] | Inhibition [2] | ED50 [3] | also measured
1 | CCCCCCCCn1c2cc(C(F)(F)F)ccc2c2oc(C(=O)N3CCOCC3)cc21 | 3 | – | – | –
2 | COC(=O)n1c2cc(Cl)ccc2c2oc(C(=O)N3CCOCC3)cc21 | 1 | 1% | – | –
3 | CC(C)COC(=O)n1c2cc(C(F)(F)F)ccc2c2oc(C(=O)N3CCOCC3)cc21 | 2 | 2% | – | –
4 | CCOC(=O)n1c2cc(C(F)(F)F)ccc2c2oc(C(=O)N3CCOCC3)cc21 | 3 | 3% | 35.6 mg/kg | –
5 | CCCCC(=O)n1c2cc(C(F)(F)F)ccc2c2oc(C(=O)N3CCOCC3)cc21 | 3 | 3% | 34.5 mg/kg | –
6 | COC(=O)n1c2ccccc2c2oc(C(=O)N3CCOCC3)cc21 | – | 1% | – | Inhibition [4]: 2%
7 | CCCOC(=O)n1c2cc(C(F)(F)F)ccc2c2oc(C(=O)N3CCOCC3)cc21 | 3 | 3% | 34.6 mg/kg | –
8 | Cc1ccc2c3oc(C(=O)N4CCOCC4)cc3n(C(=O)OCC(C)C)c2c1 | 2 | 2% | – | –
9 | CC(C)OC(=O)n1c2cc(F)ccc2c2oc(C(=O)N3CCOCC3)cc21 | 1 | 2% | – | –
10 | CCCCOC(=O)n1c2cc(C(F)(F)F)ccc2c2oc(C(=O)N3CCOCC3)cc21 | 3 | 3% | 21.4 mg/kg | –
11 | CCOC(=O)n1c2cc(OC)ccc2c2oc(C(=O)N3CCOCC3)cc21 | 1 | 1% | – | –
12 | CCCOC(=O)n1c2cc(OC)ccc2c2oc(C(=O)N3CCOCC3)cc21 | 1 | 2% | – | –
13 | CCCOC(=O)n1c2cc(F)ccc2c2oc(C(=O)N3CCOCC3)cc21 | 1 | 2% | – | –
14 | CCCCOC(=O)n1c2cc(OC)ccc2c2oc(C(=O)N3CCOCC3)cc21 | 1 | 2% | – | –
15 | CCCCCn1c2cc(C(F)(F)F)ccc2c2oc(C(=O)N3CCOCC3)cc21 | 3 | 3% | 10.9 mg/kg | –
16 | CCOC(=O)n1c2cc(O)ccc2c2oc(C(=O)N3CCOCC3)cc21 | 1 | 2% | – | –
17 | CC(C)Cn1c2cc(C(F)(F)F)ccc2c2oc(C(=O)N3CCOCC3)cc21 | 3 | 2% | – | –
18 | CCOC(=O)n1c2cc(C)ccc2c2oc(C(=O)N3CCOCC3)cc21 | 3 | 2% | – | –
19 | CC(C)(C)C(=O)n1c2cc(C(F)(F)F)ccc2c2oc(C(=O)N3CCOCC3)cc21 | 1 | 3% | – | –
20 | COC(=O)n1c2cc(C)ccc2c2oc(C(=O)N3CCOCC3)cc21 | 2 | 1% | – | –
21 | CCCOC(=O)n1c2cc(Cl)ccc2c2oc(C(=O)N3CCOCC3)cc21 | 2 | 2% | – | –
22 | CCCCOC(=O)n1c2cc(C)ccc2c2oc(C(=O)N3CCOCC3)cc21 | 1 | 2% | – | –
23 | COC(=O)n1c2cc(C(F)(F)F)ccc2c2oc(C(=O)N3CCOCC3)cc21 | 1 | 1% | – | –
24 | CC(C)C(=O)n1c2cc(C(F)(F)F)ccc2c2oc(C(=O)N3CCOCC3)cc21 | 3 | 3% | 7.3 mg/kg | –
25 | CCCCCCCCC(=O)n1c2cc(C(F)(F)F)ccc2c2oc(C(=O)N3CCOCC3)cc21 | 2 | 3% | – | –
26 | CCCOC(=O)n1c2cc(C)ccc2c2oc(C(=O)N3CCOCC3)cc21 | 1 | 2% | – | –
27 | CC(C)COC(=O)n1c2ccccc2c2oc(C(=O)N3CCOCC3)cc21 | 1 | 1% | – | –

Row | Structure (SMILES) | Inhibition [1] | Inhibition [2] | ED50 [3] | also measured
28 | COc1ccc2c3oc(C(=O)N4CCOCC4)cc3n(C(=O)OCC(C)C)c2c1 | 1 | 3% | – | –
29 | CCOC(=O)n1c2ccccc2c2oc(C(=O)N3CCOCC3)cc21 | 1 | 1% | – | –
30 | CC(C)=CCn1c2cc(C(F)(F)F)ccc2c2oc(C(=O)N3CCOCC3)cc21 | 3 | 3% | 10.1 mg/kg | –
31 | CCCCCCn1c2cc(C(F)(F)F)ccc2c2oc(C(=O)N3CCOCC3)cc21 | 3 | 3% | 7.7 mg/kg | –
32 | CC(C)OC(=O)n1c2cc(C(F)(F)F)ccc2c2oc(C(=O)N3CCOCC3)cc21 | 3 | 3% | 4.7 mg/kg | –
33 | CC(C)OC(=O)n1c2cc(Cl)ccc2c2oc(C(=O)N3CCOCC3)cc21 | 3 | 3% | 21.4 mg/kg | –
34 | COC(=O)n1c2cc(OC)ccc2c2oc(C(=O)N3CCOCC3)cc21 | 1 | 1% | – | –
35 | CC(C)CCCn1c2cc(C(F)(F)F)ccc2c2oc(C(=O)N3CCOCC3)cc21 | 3 | 3% | 6 mg/kg | –
36 | CC(C)CCn1c2cc(C(F)(F)F)ccc2c2oc(C(=O)N3CCOCC3)cc21 | 3 | 3% | 5.1 mg/kg | –
37 | CCCCn1c2cc(C(F)(F)F)ccc2c2oc(C(=O)N3CCOCC3)cc21 | 3 | 3% | 29.5 mg/kg | –
38 | CCCCOC(=O)n1c2cc(Cl)ccc2c2oc(C(=O)N3CCOCC3)cc21 | 2 | 3% | – | –
39 | CC(C)OC(=O)n1c2ccccc2c2oc(C(=O)N3CCOCC3)cc21 | 2 | 2% | – | –
40 | CC(C)CC(=O)n1c2cc(C(F)(F)F)ccc2c2oc(C(=O)N3CCOCC3)cc21 | 3 | 3% | 6 mg/kg | –
41 | COc1ccc2c3oc(C(=O)N4CCOCC4)cc3n(C(=O)OC(C)C)c2c1 | 1 | 2% | – | –
42 | CCOC(=O)n1c2cc(Cl)ccc2c2oc(C(=O)N3CCOCC3)cc21 | 2 | 1% | – | –
43 | CC(C)COC(=O)n1c2cc(F)ccc2c2oc(C(=O)N3CCOCC3)cc21 | 1 | 2% | – | –
44 | CCCCOC(=O)n1c2cc(F)ccc2c2oc(C(=O)N3CCOCC3)cc21 | 1 | 2% | – | –
45 | COC(=O)n1c2cc(F)ccc2c2oc(C(=O)N3CCOCC3)cc21 | 1 | 1% | – | –
46 | COC(=O)n1c2cc(O)ccc2c2oc(C(=O)N3CCOCC3)cc21 | 1 | 1% | – | –
47 | CCCCCCCn1c2cc(C(F)(F)F)ccc2c2oc(C(=O)N3CCOCC3)cc21 | 3 | 3% | 17.8 mg/kg | –
48 | CCOC(=O)n1c2cc(F)ccc2c2oc(C(=O)N3CCOCC3)cc21 | 1 | 1% | – | –
49 | Cc1ccc2c3oc(C(=O)N4CCOCC4)cc3n(C(=O)OC(C)C)c2c1 | 3 | 3% | 26 mg/kg | –
50 | CC(C)COC(=O)n1c2cc(Cl)ccc2c2oc(C(=O)N3CCOCC3)cc21 | 2 | 2% | – | –
51 | CCCOC(=O)n1c2ccccc2c2oc(C(=O)N3CCOCC3)cc21 | 1 | 1% | – | –
52 | CCCCC(CC)C(=O)n1c2cc(C(F)(F)F)ccc2c2oc(C(=O)N3CCOCC3)cc21 (stereo unspecified) | 3 | 3% | 0.7 mg/kg | ED50 [5]: 5.9 mg/kg; ED50 [6]: 5.4 mg/kg; ED50 [7]: 1.7 mg/kg; ED50 [8]: 7 mg/kg; ED50 [9]: 1.7 mg/kg; ED50 [10]: 0.059 mg/kg; ED50 [11]: 0.7 mg/kg
53 | CCCCOC(=O)n1c2ccccc2c2oc(C(=O)N3CCOCC3)cc21 | 1 | 1% | – | –
54 | O=C(Cn1c(=O)sc2ccc(Cl)cc21)N1CCN(CCO)CC1 [TIARAMIDE] | – | – | 74 mg/kg | ED50 [5]: > 160 mg/kg; ED50 [6]: 119 mg/kg; ED50 [7]: 176 mg/kg; ED50 [8]: 116 mg/kg; ED50 [9]: 94.6 mg/kg; ED50 [10]: 171 mg/kg
